Screening data: PubChem, several laboratories
HSF1 activator – HSF-1 activators, primary screen, NIH3T3-HGL cells, MG132 stress, luminescence, single point. NIH3T3-HGL HSF-1 luciferase reporter, 8 h; 100% = twice DMSO control signal. activation, % at 9 µM. hit rate 1.7% among 300,000. AID 504408, 2011;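 active = mean replicate activation of at least 50% with a set share of replicates each reaching 50%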;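 also: 0% = median of the neutral control wells and 100% = twice that signal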
Lipid droplet – inhibitors of hepatocyte lipid droplet formation, primary screen, imaging, high-throughput imaging, BODIPY stain; AML12 mouse hepatocytes, oleate lipid droplets; inhibition, % at 6.5 µM; hit rate 0.4% among 240,000;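 active = lipid droplet intensity inhibited by at least 50%, with more than 500 cells counted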
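Material – AML12 mouse liver cells · Also added – oleate loading, 100 µM · Compound dosing – 6.5 µM single-point dosing · Times – overnight treatment with compound plus oleate · Measured by – fluorescence imaging, 20x objective, two fields per well · Read-out – percent inhibition of filter-corrected integrated lipid droplet intensity per well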
HSF1 inhib – HSF1 inhibitors in luciferase reporter cells, primary screen, cell-based, NIH3T3, luminescence | NIH3T3-HGL HSE-luciferase, MG132-induced, luminescence 8 h; hits give low values | activity change, negative = inhibition, % at 7.5 µM (by protocol) | hit rate 0.77% among 300,000;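 active = more than half of replicate wells show activity change below -50%, luminescence cut by over half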;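 also: luciferase reports HSF-1 transcriptional activity via heat shock element; 0% = median of DMSO wells and -100% = zero luminescence signal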
PHOSPHO1 block – PubChem AID 1565 | recombinant PHOSPHO1, absorbance phosphatase assay | inhibition, % at 13.3 µM | Phosphoethanolamine/phosphocholine phosphatase (Homo sapiens), Q8TCT1 | hit rate 1.1% among 290,000; in the data active = inhibition above about 60%
Target sequence (Q8TCT1 whole entry, looked up): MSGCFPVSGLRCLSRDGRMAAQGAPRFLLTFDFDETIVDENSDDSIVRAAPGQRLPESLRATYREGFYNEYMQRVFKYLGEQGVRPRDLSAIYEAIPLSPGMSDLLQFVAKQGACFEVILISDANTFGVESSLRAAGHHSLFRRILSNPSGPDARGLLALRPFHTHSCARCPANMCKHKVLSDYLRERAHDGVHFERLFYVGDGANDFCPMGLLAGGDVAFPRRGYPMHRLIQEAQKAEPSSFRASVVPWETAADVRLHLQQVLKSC
CHT PAM – CHT positive allosteric modulators, primary screen, cell-based, membrane potential dye, choline EC20. High affinity choline transporter 1 (Homo sapiens), Q9GZV3. CHT-expressing cells; hits give high values; LV-AA mutant CHT in HEK293 cells. AID 488977, 2010. hit rate 0.49% among 310,000. B-score at 10 µM;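 active = initial fluorescence not abnormally high and integrated response B-score, plate-corrected, over 3 SD above library mean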
CHT inh – inhibitors of human choline transporter CHT; CHT-expressing cells, membrane potential dye, choline response; hits give low values; B-score at 10 µM; hit rate 0.86% among 310,000; AID 488975, 2010;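 active = B-score over 3 SD under the library average, and starting fluorescence ratio not unusually high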;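 also: choline stimulus applied at its EC90 after an EC20 pre-addition; B-score computed on integrated fluorescence ratio after choline addition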
CHT block conf – CHT inhibitors, confirmation, cell-based, membrane potential dye, duplicate; CHT-expressing cells, choline membrane potential dye; LV-to-AA substituted CHT, HEK293 cells; hit rate 70% among 2,400; AID 493221, 2011; shares compounds with CHT inh; CHT activity remaining % of control (hits give low values), % at 10 µM;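 active = choline transporter activity left, mean of duplicates at 10 µM, below buffer-only control mean minus 3 SD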;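 also: depolarization triggered by choline at its EC90 following an EC20 pre-addition; 0% = hemicholinium-3 full block and 100% = buffer-only control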
HEK293 CHT ctr – membrane potential effects in parental HEK293, counter-screen for CHT inhibitor project, cell-based, membrane potential dye; AID 493222, 2011; membrane potential ratio readout (active if shifted either direction beyond buffer ±3SD; no single direction) at 10 µM; choline response; active = decrease or increase beyond buffer ±3SD; shares compounds with CHT inh; hit rate 4% among 2,400;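 also: parental cells lack the transporter so any hit is non-specific; ratio is peak minus trough fluorescence over baseline after EC90 choline challenge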
* = called active by the depositor. In the library only some 4.9% were active in any assay of this set; here they are far more common.

How did CN1C(=O)C(CC(=O)NCCc2ccccc2)N(NC(=O)c2ccc(Cl)cc2)C1=S (configuration not stated) do in these assays?
HSF1 activator: 15; Lipid droplet: -59; HSF1 inhib: 0; PHOSPHO1 block: 12; CHT PAM: inactive; CHT inh: -12*; CHT block conf: inactive; HEK293 CHT ctr: inactive

What do the screens show for `CC(C)CCNC(=S)Nc1ccc([N+](=O)[O-])cc1`?
HSF1 activator: 23; Lipid droplet: -32; HSF1 inhib: 1; PHOSPHO1 block: -17; CHT PAM: inactive; CHT inh: -8.7*; CHT block conf: 23%*; HEK293 CHT ctr: inactive

How did S=c1[nH]c2cc(Cl)ccc2s1 do in these assays?
HSF1 activator: -9; HSF1 inhib: -13; PHOSPHO1 block: 57; CHT PAM: inactive; CHT inh: -5*; CHT block conf: 54%*; HEK293 CHT ctr: inactive

What do the screens show for `Cc1c(C(=O)OCC(C)C)[nH]c2c1C(=O)CC(c1ccco1)C2` (configuration not stated)?
HSF1 activator: -16; Lipid droplet: inconclusive; HSF1 inhib: -18; PHOSPHO1 block: 2; CHT PAM: inactive; CHT inh: inactive

What do the screens show for `COc1ccc(OC)c(NC(=O)CSc2ccccc2)c1`?
HSF1 activator: 30; Lipid droplet: 3; HSF1 inhib: 9; PHOSPHO1 block: 5; CHT PAM: inactive; CHT inh: inactive

Results for OC(CNCc1ccccn1)c1ccccc1 (configuration not stated) ?
HSF1 activator: -1; Lipid droplet: -10; HSF1 inhib: -2; PHOSPHO1 block: -6; CHT PAM: inactive; CHT inh: inactive

What do the screens show for `Cc1ccccc1C(=O)NC(=S)Nc1ccccc1N1CCCC1`?
HSF1 activator: 19; Lipid droplet: -40; HSF1 inhib: 6; PHOSPHO1 block: 8; CHT PAM: inactive; CHT inh: inactive

What do the screens show for `O=C(C1=C[C@@H](c2ccccc2)C[C@@H](OCCCCO)O1)N1CCOCC1`?
HSF1 activator: 11; Lipid droplet: 1; HSF1 inhib: 1; PHOSPHO1 block: 16; CHT PAM: inactive; CHT inh: -10*; CHT block conf: inactive; HEK293 CHT ctr: inactive

Results for Cc1noc(/C=C/c2cccs2)c1S(=O)(=O)N1CCC(C(=O)NCCCN2CCC(C)CC2)CC1 ?
HSF1 activator: -7; Lipid droplet: 8; HSF1 inhib: -1; PHOSPHO1 block: -16; CHT PAM: inactive; CHT inh: -5.1*; CHT block conf: inactive; HEK293 CHT ctr: inactive

Results for O=C(NNC(=S)Nc1ccc(F)cc1)C1CC1c1ccc(Cl)cc1 (configuration not stated) ?
HSF1 activator: -22; HSF1 inhib: 0; PHOSPHO1 block: 16; CHT PAM: inactive; CHT inh: -9.8*; CHT block conf: 14%*; HEK293 CHT ctr: inactive

What do the screens show for `CCN(CC)CCCN(C(=O)c1ccco1)c1nc(-c2ccc(Cl)cc2)cs1`?
HSF1 activator: 33; Lipid droplet: -13; HSF1 inhib: 14; PHOSPHO1 block: 47; CHT PAM: inactive; CHT inh: -6.3*; CHT block conf: 37%*; HEK293 CHT ctr: inactive

Results for CCOc1ccc(S(=O)(=O)c2c[nH]c3ccc(C)cc3c2=O)cc1 ?
HSF1 activator: 10; Lipid droplet: -1; HSF1 inhib: 8; PHOSPHO1 block: 48; CHT PAM: inactive; CHT inh: inactive

How did Cc1ccc(C)c(C(=O)COc2ncnc3ccccc23)c1 do in these assays?
HSF1 activator: 1; Lipid droplet: -6; HSF1 inhib: 2; PHOSPHO1 block: 43; CHT PAM: inactive; CHT inh: -5.2*; CHT block conf: 42%*; HEK293 CHT ctr: inactive

How did C=CCN1C(c2ccc(Br)cc2)=CS/C1=C(/C#N)c1nnc(N2CCOCC2)n1-c1ccccc1 do in these assays?
HSF1 activator: 5; Lipid droplet: -7; HSF1 inhib: 0; PHOSPHO1 block: 0; CHT PAM: inactive; CHT inh: inactive

What do the screens show for `COc1ccc(C2=C(C#N)C(=O)OC2)cc1`?
HSF1 activator: -8; HSF1 inhib: 2; PHOSPHO1 block: 24; CHT PAM: inactive; CHT inh: inactive

What do the screens show for `CCC(=O)Nc1ccc(Cl)c(NC(=O)c2cccnc2)c1`?
HSF1 activator: 16; Lipid droplet: -8; HSF1 inhib: -5; PHOSPHO1 block: 34; CHT PAM: inactive; CHT inh: inactive

What do the screens show for `Cc1ccc(-c2csc(NC(=O)c3ccc(F)cc3)c2C(=O)O)cc1`?
HSF1 activator: 4; Lipid droplet: -13; HSF1 inhib: 19; PHOSPHO1 block: 14; CHT PAM: inactive; CHT inh: -6.4*; CHT block conf: 53%*; HEK293 CHT ctr: inactive

How did C/C(=N\OCC(=O)Nc1ccccc1C(=O)O)c1cccs1 do in these assays?
HSF1 activator: -13; Lipid droplet: -1; HSF1 inhib: -1; PHOSPHO1 block: 10; CHT PAM: inactive; CHT inh: -6.2*; CHT block conf: 44%*; HEK293 CHT ctr: inactive

What do the screens show for `Cn1nc(-c2ccccc2F)c2cc(C(=O)N3CCN(C(=O)c4ccco4)CC3)sc21`?
HSF1 activator: 5; HSF1 inhib: -1; CHT PAM: inactive; CHT inh: inactive

What do the screens show for `COc1ccccc1NC(=O)/C(C#N)=C/c1ccc(OCCN2CCOCC2)c(OC)c1`?
HSF1 activator: -2; Lipid droplet: 5; HSF1 inhib: -5; PHOSPHO1 block: 28; CHT PAM: inactive; CHT inh: -6*; CHT block conf: inactive; HEK293 CHT ctr: inactive

What do the screens show for `Cc1ccc(C(=O)Nc2ncc([N+](=O)[O-])s2)cc1`?
HSF1 activator: -18; Lipid droplet: -33; HSF1 inhib: 6; PHOSPHO1 block: -3; CHT PAM: inactive; CHT inh: -5.9*; CHT block conf: 56%*; HEK293 CHT ctr: inactive

What do the screens show for `Cc1nc(S/C(=C/c2ccc(OCc3ccc(C(=O)O)cc3)cc2)C(=O)O)n[nH]1`?
HSF1 activator: 32; Lipid droplet: 17; HSF1 inhib: -1; PHOSPHO1 block: 36; CHT PAM: inactive; CHT inh: inactive
